Measurements reported in ChEMBL document CHEMBL3351932, “Discovery of BI 207524, an indole diamide NS5B thumb pocket 1 inhibitor with improved potency for the potential treatment of chronic hepatitis C virus infection” (J Med Chem, 2014).

How the values were obtained:
[1] = Inhibition of HCV full-length NS5B polymerase; parameters: species or system Hepacivirus hominis
In short: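 Polymerase inhibition with full-length NS5B enzyme in a biochemical assay; IC50 averaged from duplicate measurements, at least two determinations.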

[2] = Inhibition of Hepatitis C virus genotype 1b Con1 NS5B RNA dependent RNA polymerase activity using Bright-Glo luciferase substrate by cell-based 1b luciferase reporter assay; parameters: species or system Hepatitis C virus (isolate Con1)
In short: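 Cell-based genotype 1b luciferase reporter replicon assay; EC50 determined in duplicate, values averaged over at least two determinations.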

[3] = Half life in human liver microsomes; assay type: ADME
[4] = Plasma concentration in rat at 4 mg/kg, po cassette dosing after 1 hr; assay type: ADME, organism-based; parameters: dose 4 mg/kg, route oral
In short: (§1)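 Cassette screen: mixture of 4 compounds, each at 4 mg/kg, dosed orally to 2 rats; plasma sampled at 1 h and 2 h, solid-phase extracted and quantified by HPLC-UV or LC/MS against calibration standards in blank plasma (LOQ 7 ng/mL).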

[5] = Plasma concentration in rat at 4 mg/kg, po cassette dosing after 2 hrs; assay type: ADME, organism-based; parameters: dose 4 mg/kg, route oral; in short: as §1
[6] = Permeability across apical to basolateral side in human Caco2 cells; assay type: ADME, cell-based; conditions: Caco-2, read-out: permeability

| Structure (SMILES) | IC50 [1] [nM] | EC50 [2] [nM] | half-life [3] [h] | concentration at 1 h [4] [nM] | concentration at 2 h [5] [nM] | Papp A→B [6] [×10⁻⁶ cm/s] |
| --- | --- | --- | --- | --- | --- | --- |
| Cc1cc(/C=C/C(=O)O)ccc1NC(=O)C1(NC(=O)c2ccc3c(C4CCCC4)c(-c4ccccn4)n(C)c3c2)CCC1 | 370 | 1030 | – | – | – | – |
| CC(C)COc1cc(NC(=O)C2(NC(=O)c3ccc4c(C5CCCC5)c(-c5ccccn5)n(C)c4c3)CCC2)ccc1/C=C/C(=O)O | 420 | 55 | > 5 | – | – | – |
| CCOc1cc(NC(=O)C2(NC(=O)c3ccc4c(C5CCCC5)c(-c5cnn(C)c5)n(C)c4c3)CCC2)ccc1/C=C/C(=O)O | 190 | 12 | 0.733 | 400 | 100 | – |
| Cn1c(-c2ccccn2)c(C2CCCC2)c2ccc(C(=O)NC3(C(=O)Nc4c(F)cc(/C=C/C(=O)O)cc4F)CCC3)cc21 | 1320 | > 2800 | – | – | – | – |
| COCCOc1cc(NC(=O)C2(NC(=O)c3ccc4c(C5CCCC5)c(-c5ccccn5)n(C)c4c3)CCC2)ccc1/C=C/C(=O)O | 56 | 27 | 1.45 | – | – | – |
| CCOc1cc(NC(=O)C2(NC(=O)c3ccc4c(C5CCCC5)c(-c5ccccc5)n(C)c4c3)CCC2)ccc1/C=C/C(=O)O | 410 | 21 | – | – | – | – |
| Cn1c(-c2ccccn2)c(C2CCCC2)c2ccc(C(=O)NC3(C(=O)Nc4ccc(/C=C/C(=O)O)c(OC5CCC5)c4)CCC3)cc21 | 280 | 65 | 0.833 | – | – | – |
| Cn1c(-c2ccccn2)c(C2CCCC2)c2ccc(C(=O)NC3(C(=O)Nc4ccc(/C=C/C(=O)O)c(OCC5CC5)c4)CCC3)cc21 | 250 | 46 | 3.85 | – | – | – |
| Cn1c(-c2ccccn2)c(C2CCCC2)c2ccc(C(=O)NC3(C(=O)Nc4ccc(/C=C/C(=O)O)c(C(F)(F)F)c4)CCC3)cc21 | 180 | 230 | – | – | – | – |
| Cn1c(-c2ccccn2)c(C2CCCC2)c2ccc(C(=O)NC3(C(=O)Nc4ccc(/C=C/C(=O)O)c(Cl)c4)CCC3)cc21 | 100 | 110 | – | – | – | – |
| CCOc1cc(NC(=O)C2(NC(=O)c3ccc4c(C5CCCC5)c(-c5cnccn5)n(C)c4c3)CCC2)ccc1/C=C/C(=O)O | 48 | 21 | 0.767 | – | – | – |
| Cc1cc(NC(=O)C2(NC(=O)c3ccc4c(C5CCCC5)c(-c5ccccn5)n(C)c4c3)CCC2)ccc1/C=C/C(=O)O | 69 | 79 | – | – | – | – |
| Cn1c(-c2ccccn2)c(C2CCCC2)c2ccc(C(=O)NC3(C(=O)Nc4ccc(/C=C/C(=O)O)cc4C(F)(F)F)CCC3)cc21 | 2250 | > 2500 | – | – | – | – |
| Cn1c(-c2ccccn2)c(C2CCCC2)c2ccc(C(=O)NC3(C(=O)Nc4ccc(/C=C/C(=O)O)c(O)c4)CCC3)cc21 | 44 | 170 | – | – | – | – |
| Cn1c(-c2ccccn2)c(C2CCCC2)c2ccc(C(=O)NC3(C(=O)Nc4ccc(/C=C/C(=O)O)c(F)c4)CCC3)cc21 | 61 | 130 | – | – | – | – |
| CCOc1cc(NC(=O)C2(NC(=O)c3ccc4c(C5CCCC5)c(-c5nccs5)n(C)c4c3)CCC2)ccc1/C=C/C(=O)O | 150 | 12 | 0.6 | – | – | – |
| CCOc1cc(NC(=O)C2(NC(=O)c3ccc4c(C5CCCC5)c(-c5ncc(Cl)cn5)n(C)c4c3)CC2)ccc1/C=C/C(=O)O | 380 | 34 | 3.25 | – | – | – |
| Cn1c(-c2ccccn2)c(C2CCCC2)c2ccc(C(=O)NC3(C(=O)Nc4ccc(/C=C/C(=O)O)cc4F)CCC3)cc21 | 230 | 560 | – | – | – | – |
| COCCOc1cc(NC(=O)C(C)(C)NC(=O)c2ccc3c(C4CCCC4)c(-c4ncc(Cl)cn4)n(C)c3c2)ccc1/C=C/C(=O)O | 200 | 10 | 2.15 | 200 | – | 12 |
| Cn1c(-c2ccccn2)c(C2CCCC2)c2ccc(C(=O)NC3(C(=O)Nc4ccc(/C=C/C(=O)O)cc4O)CCC3)cc21 | 440 | 250 | – | – | – | – |
| Cn1c(-c2ccccn2)c(C2CCCC2)c2ccc(C(=O)NC3(C(=O)Nc4ccc(/C=C/C(=O)O)cc4Cl)CCC3)cc21 | 300 | – | – | – | – | – |
